# Screens deposited in PubChem BioAssay by Sanford-Burnham Center for Chemical Genomics.
# Rows were chosen to be rich in hits. Some 2.9% of all compounds tested hit in one or more screens of this group.
# SENP1 FRET inh – inhibitors of human SENP1 SUMO protease catalytic domain; actives 0.21% (n = 360,000); inhibition, % at 10 µM; Q9P0U3; recombinant SENP1 catalytic domain, CyPet-SUMO1-YPet FRET cleavage;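 active = inhibition at least 30% at 10 µM, raw YFP signal under a set limit, fluorescence ratio 0.5 to 1.5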;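 note: 0% = enzyme with DMSO and 100% = no enzyme wells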
#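 Assay system: hSENP1 catalytic domain, recombinant. Amount: SENP1 enzyme, 20 pM final. Schedule: 50 min reaction, RT, dark. Technique: FRET, CFP and YFP emission. Control set: no-enzyme wells low, DMSO-plus-enzyme wells high control.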
# SENP8 block-1 – SENP8 protease inhibition. purified SENP8, Z-RLRGG-aminoluciferin cleavage, luminescence. inhibition, % at 10 µM. actives 1.2% (n = 330,000). AID 2540; in the data active = inhibition above about 50%
# Target sequence (Q96LD8 whole entry, looked up): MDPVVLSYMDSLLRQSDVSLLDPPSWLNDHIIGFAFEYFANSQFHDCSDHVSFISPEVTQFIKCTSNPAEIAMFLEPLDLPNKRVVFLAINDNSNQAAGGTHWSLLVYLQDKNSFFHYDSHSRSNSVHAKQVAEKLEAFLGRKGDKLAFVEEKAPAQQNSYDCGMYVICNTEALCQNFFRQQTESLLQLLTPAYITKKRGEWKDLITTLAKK
# SENP6 block – inhibitors of human SENP6 protease | actives 1.8% (n = 330,000) | Recombinant SENP6 catalytic domain, aminoluciferin luminescence | inhibition, % at 10 µM | Q9GZR1;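 active = inhibition above about 50% at the single tested dose, limit read from the data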;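 note: plate controls were DMSO wells with enzyme for no effect and DMSO wells lacking enzyme for full effect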
# SENP8 block-2 – SENP8 (human) protease inhibition. Q96LD8. recombinant SENP8, Nedd8 substrate fluorescence. inhibition, % at 20 µM. actives 0.64% (n = 360,000). AID 602440; in the data active = inhibition mostly above about 40%, no sharp cut-off; inactive = mostly below about 27%
# SENP7 block – blocks the human protease SENP7; Q9BQF6; recombinant SENP7, Z-RLRGG-aminoluciferin luminescence, 40 min; inhibition, % at 5 µM; actives 1.5% (n = 330,000);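 active = inhibition above about 50% at the single test dose, limit read from the data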;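 note: plate controls were DMSO with enzyme for no effect and no enzyme buffer wells for full effect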
# Target sequence (Q9BQF6 706-1050 limits assumed): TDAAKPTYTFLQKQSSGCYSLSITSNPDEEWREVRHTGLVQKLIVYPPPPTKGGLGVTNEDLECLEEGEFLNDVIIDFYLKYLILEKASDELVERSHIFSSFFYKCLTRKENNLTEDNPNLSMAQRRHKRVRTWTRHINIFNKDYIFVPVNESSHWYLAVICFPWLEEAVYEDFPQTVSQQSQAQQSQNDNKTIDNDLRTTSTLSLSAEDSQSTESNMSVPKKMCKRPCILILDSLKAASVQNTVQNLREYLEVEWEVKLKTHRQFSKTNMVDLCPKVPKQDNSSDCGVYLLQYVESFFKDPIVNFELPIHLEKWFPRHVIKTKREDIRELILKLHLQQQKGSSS
# Apaf1 inhib – blocks human Apaf-1 apoptosome activity. inhibition, % at 20 µM. actives 0.71% (n = 330,000). reconstituted apoptosome caspase-3 activity, DEVD-Rh110 fluorescence. O14727; active = inhibition of at least 40% at 20 µM;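 note: plate controls were DMSO wells for no effect and DEVD-CHO caspase inhibitor wells for full effect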
#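 Assay system: Apoptosome proteins | Medium: pH 7.5 Hepes buffer with CHAPS, BSA, DTT | Also added: Cytochrome c and DEVD-Rh110 substrate | Times: 30 min plus 50 min, RT | Detection: Rhodamine 110 fluorescence at Ex 480/Em 540 nm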
# * marks the source's active call; other numbers are inactive results; nt = no result given.
SMILES,SENP1 FRET inh,SENP8 block-1,SENP6 block,SENP8 block-2,SENP7 block,Apaf1 inhib
Oc1csc(Cc2nc(-c3ccc4ccccc4c3)cs2)n1,23,37,8,-44,66*,11
C[C@H]1COC(=O)[C@@H](Cc2ccc(F)cc2)C/C=C\C[C@@H](CC(=O)N[C@@H](CO)Cc2ccccc2)C(=O)N1,2,1,-11,4,8,15
Cc1ccc(S(=O)(=O)Cn2nnnc2C(C(C)C)N2CCc3ccccc3C2)cc1 (centres undefined),-5,1,29,64*,10,37
O=C(NCc1ccc(Cl)cc1)C1CCN(c2nnc(N3CCCC3=O)s2)CC1,2,8,-8,10,-2,-6
C#CCOCCOCCOCCNc1nc(N2CCN(C(=O)CCCCCCCCCCNC(=O)[C@H](CO)n3cc(CCCSC)nn3)CC2)nc(N2CCN(C(=O)CCCCCCCCCCNC(=O)[C@@H]([C@H](C)O)n3cc(C)nn3)CC2)n1,nt,14,5,nt,2,32
Cc1ccc(N/N=C2\CC(=O)c3ccccc32)cc1Cl,nt,3,32,nt,6,76*
CC1(C)C(=S)N(Cc2ccccc2)c2ccccc21,-2,-5,2,23,-5,2
CCOc1ccccc1Nc1nc(-c2sc(NC(=O)c3ccccc3)nc2C)cs1,nt,59*,72*,nt,64*,5
O=C(O)c1ccc(N=NNc2cccc([N+](=O)[O-])c2)cc1,1,96*,95*,40*,98*,0
O=S1(=O)N[C@H](Cc2ccccc2)COc2cc(N3CCN(Cc4ccccc4F)CC3)ccc21,-2,nt,nt,-1,nt,nt
N#CC(C#N)=NNc1ccc(S(=O)(=O)N2CCCC2)cc1,0,-9,2,47*,-3,0
COCCn1c2nc(=O)n(-c3ccccc3)c(=O)c-2nc2ccccc21,-30,nt,nt,-375,nt,nt
COc1cccc(CN(C)C(=O)c2cc(S(=O)(=O)NCc3ccccc3)ccc2C)c1OC,1,-4,-9,13,-7,29
COc1ccc(OC)c(C(=O)COC(=O)c2cccnc2Cl)c1,0,-4,-12,-98,2,12
Fc1ccc(-n2nnc(-c3cccnc3)n2)cc1,-1,-6,22,15,21,2
COc1ccccc1/C=C1\SC(=S)N(CCC(=O)N2CCCCC2CCO)C1=O (centres undefined),-11,0,2,51*,-5,22
Cc1cc[n+](-c2[nH]c(=O)sc2/C=N/N=C(\[O-])c2ccccc2)cc1C,40*,nt,nt,7,nt,nt
Cc1ccc2nsnc2c1NC(=O)c1ccc([N+](=O)[O-])cc1,4,-4,5,21,-7,-15
CN=c1scc(C)n1/N=C/c1ccc(O)cc1,-7,0,26,-30,11,1
CC(=O)NC(c1ccccc1)c1cc([N+](=O)[O-])c2cccnc2c1O (centres undefined),-1,5,9,52*,7,3
N#C[C@@H]1[C@@H]2C(=O)N(c3ccc4c(c3)OCCO4)C(=O)[C@@H]2C2c3ccccc3C=CN21 (some centres undefined),nt,20,48,nt,35,78*
NS(=O)(=O)c1ccc(N/N=C/c2ccc(O)cc2O)c([N+](=O)[O-])c1,6,3,3,54*,3,-17
Cc1cc(N/C=C/C(=O)c2ccc(Br)cc2)no1,0,-8,-25,-10,1,-19
Cc1ccc(S(=O)(=O)N2CC3(O)CN(C(=O)OC(C)C)N(C(=O)OC(C)C)CC3(OC(=O)NCc3ccccc3F)C2)cc1 (centres undefined),1,nt,nt,-3,nt,nt
O=C(O)c1ccc(COc2ccc3c(c2)CCC3)cc1,-1,84*,95*,10,51*,-1
SMILES,SENP1 FRET inh,SENP8 block-1,SENP6 block,SENP8 block-2,SENP7 block,Apaf1 inhib
Cc1ccc(Cl)cc1Nc1nc(-c2sc(NC(=O)c3ccccc3)nc2C)cs1,nt,27,51*,nt,0,9
N#CC(C#N)=C1c2cc(S(=O)(=O)NCCO)ccc2-c2ccc(S(=O)(=O)NCCO)cc21,33*,4,-4,24,5,-11
NS(=O)(=O)c1ccc(N/N=C/c2ccccc2C(=O)O)c([N+](=O)[O-])c1,3,4,-5,23,16,-8
C[C@H]1CN([C@@H](C)CO)C(=O)CCCn2nncc2CO[C@@H]1CN(C)Cc1ccccc1,1,nt,nt,5,nt,nt
O=C1C2C(C(=O)N1/N=C/c1cc(Br)cc([N+](=O)[O-])c1O)C1C=CC2C12CC2 (centres undefined),12,1,-8,41*,-5,8
O=c1c(N=Nc2ccccc2)c[nH]n1-c1ccccc1,3,nt,nt,54*,nt,nt
O=C1NNC(c2ccccc2)=N/C1=C\c1ccccc1,1,5,2,47*,6,19
CC1=NN(c2ccc([N+](=O)[O-])cc2)C(=O)C1,0,nt,nt,71*,nt,nt
N#C/C(=N\Nc1ccc(S(=O)(=O)N2CCc3ccccc32)cc1)C(N)=S,4,-7,-20,41*,-6,5
CN(C)S(=O)(=O)c1ccc(NC(=O)c2ccccn2)cc1,3,-13,-7,14,22,-6
Cc1ccc(N(CC(=O)N/N=C/c2ccc(OC3CSC3)cc2)S(=O)(=O)c2ccccc2)cc1,2,1,3,8,3,7
Cc1ccc(C(=O)COC(=O)CNC(=O)c2cccs2)cc1,0,2,0,26,-2,9
COc1ccc(S(=O)(=O)NC(=O)C2(C)CCN2C(=O)C2(c3ccccc3)CC2)cc1 (centres undefined),3,nt,nt,20,nt,nt
Cc1ccc(NC2C(=O)NC(=O)NC2=O)cc1,0,nt,nt,72*,nt,nt
